For the first series, the system named is Blood. The series can be described thus: Biodistribution in blood of Fisher 344 rat bearing 9L tumor after 60 mins. It is filed as ADME, organism-based. The conditions noted are these: in vivo, 1 h. An outline of the steps:
(§1)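 9L tumor cells (5 × 10^6) inoculated into Fisher 344 rats, used 14-18 days later. Rats anesthetized with ethyl ether, given ~3.7 MBq [18F] tracer in 100 µL PBS via tail vein, sacrificed with ether at set times (10-120 min). Tissues dissected, weighed and gamma-counted. Values are %ID/g, mean ± SD, n = 4. Ratios taken from tissue uptake.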
For the compound `NC(Cc1ccc(O)c(CCC[18F])c1)C(=O)O` (stereo not given), the Drug uptake stood at 0.64 % ID/g.
The same measure, in the same setting: to `COc1ccc(CC(N)C(=O)O)cc1CCC[18F]` (stereo not given) belongs 0.24 % ID/g.
Compound `NC(Cc1ccc(O)c(CC[18F])c1)C(=O)O` (stereo not given) had a Drug uptake of 0.06 % ID/g.
Same read-out and setting: to `COc1ccc(CC(N)C(=O)O)cc1CC[18F]` (stereo not given) belongs 0.25 % ID/g.

The subject of another series is Lung. The series can be described thus: Biodistribution in lung of Fisher 344 rat bearing 9L tumor after 30 mins. The conditions noted are these: in vivo, 0.5 h. The format is ADME, organism-based. An outline of the steps:
as §1
Take `NC(Cc1ccc(O)c(CCC[18F])c1)C(=O)O` (stereo not given): the Drug uptake is given as 0.78 % ID/g.
On the same count and under the same terms, to `COc1ccc(CC(N)C(=O)O)cc1CCC[18F]` (stereo not given) belongs 0.34 % ID/g; to `NC(Cc1ccc(O)c(CC[18F])c1)C(=O)O` (stereo not given), 0.12 % ID/g; to `COc1ccc(CC(N)C(=O)O)cc1CC[18F]` (stereo not given), 0.37 % ID/g.

A further series deals with Femur. The series can be described thus: Biodistribution in femur of Fisher 344 rat bearing 9L tumor after 60 mins. It is filed as ADME, organism-based. The conditions noted are these: in vivo, 1 h. The method, boiled down: as §1
Turning to `NC(Cc1ccc(O)c(CCC[18F])c1)C(=O)O` (stereo not given), the Drug uptake came out at 1.45 % ID/g.
The same measure, in the same setting: to `COc1ccc(CC(N)C(=O)O)cc1CCC[18F]` (stereo not given) belongs 0.18 % ID/g; to `NC(Cc1ccc(O)c(CC[18F])c1)C(=O)O` (stereo not given), 0.76 % ID/g; to `COc1ccc(CC(N)C(=O)O)cc1CC[18F]` (stereo not given), 0.22 % ID/g.

Tested on in another series: not listed separately
The series can be described thus: Partition coefficient, log P of the compound. The conditions noted are these: octanol/water. It is filed as physicochemical. The method, boiled down: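 Shake-flask partition between 2.0 mL 1-octanol and 2.0 mL water. 10 µL of HPLC-purified radiotracer added, mixed 2 min at room temperature. Radioactivity counted in 300 µL of each phase to give log P.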
Usually logP stands for the decadic logarithm of the partition coefficient of the neutral form, usually between octanol and water. A higher logP goes with a more lipophilic compound. In the case of `NC(Cc1ccc(O)c(CCC[18F])c1)C(=O)O` (stereo not given), the logP is -1.07.
Same read-out and setting: to `COc1ccc(CC(N)C(=O)O)cc1CCC[18F]` (stereo not given) belongs -0.29; to `NC(Cc1ccc(O)c(CC[18F])c1)C(=O)O` (stereo not given), -1.37.
Still for that read-out and setting: to `COc1ccc(CC(N)C(=O)O)cc1CC[18F]` (stereo not given) belongs -0.75.

Tested on in a further series: not listed separately
The series can be described thus: Ratio of biodistribution in tumor to brain in Fisher 344 rat bearing 9L tumor after 60 mins. The format is ADME, organism-based. The following applies: in vivo, 1 h. An outline of the steps:
as §1
Turning to `NC(Cc1ccc(O)c(CCC[18F])c1)C(=O)O` (stereo not given), the Ratio turned out to be 4.05.
The same measure, in the same setting: to `COc1ccc(CC(N)C(=O)O)cc1CCC[18F]` (stereo not given) belongs 2.6; to `NC(Cc1ccc(O)c(CC[18F])c1)C(=O)O` (stereo not given), 2.92; to `COc1ccc(CC(N)C(=O)O)cc1CC[18F]` (stereo not given), 1.9.

(Values after ChEMBL document CHEMBL1138379, “Syntheses of F-18 labeled fluoroalkyltyrosine derivatives and their biological evaluation in rat bearing 9L tumor” (Bioorg Med Chem Lett, 2007).)
